# Measurements as given in ChEMBL document CHEMBL1157095, “Antimalarial versus cytotoxic properties of dual drugs derived from 4-aminoquinolines and Mannich bases: interaction with DNA” (J Med Chem, 2010).
# Key:
# Plasmodium falciparum [1] = assay: Antiplasmodial activity against chloroquine-susceptible Plasmodium falciparum FCM29 infected in human erythrocytes assessed as inhibition of [3H]hypoxanthine uptake after 48 hrs; format: functional, organism-based
# Outline: (§1)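 Strains were cultured in A-positive human blood in RPMI 1640 with 10% human serum, 25 mM HEPES and 25 mM NaHCO3, under 10% O2/5% CO2/85% N2 at 37 °C. Microtests used 0.5% parasitemia and 1.5% hematocrit. Tritiated hypoxanthine (1 μCi/well) was added at time zero, then 48 h incubation, freeze-thaw, harvest and scintillation counting. IC50 was taken by nonlinear regression against drug-free controls.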
# Plasmodium falciparum [2] = assay: Antiplasmodial activity against chloroquine-susceptible Plasmodium falciparum Voll infected in human erythrocytes assessed as inhibition of [3H]hypoxanthine uptake after 48 hrs; format: functional, organism-based; outline: as §1
# Plasmodium falciparum [3] = assay: Antiplasmodial activity against chloroquine-susceptible Plasmodium falciparum 8425 infected in human erythrocytes assessed as inhibition of [3H]hypoxanthine uptake after 48 hrs; format: functional, organism-based; outline: as §1
# Plasmodium falciparum [4] = assay: Antiplasmodial activity against chloroquine-susceptible Plasmodium falciparum 3D7 infected in human erythrocytes assessed as inhibition of [3H]hypoxanthine uptake after 48 hrs; format: functional, organism-based
# Outline: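 Culture in RPMI 1640 with 10% human serum, 25 mM HEPES, 25 mM NaHCO3, A-positive blood, 10% O2/5% CO2/85% N2, 37 C. Isotopic microtest: 0.5% parasitemia, 1.5% hematocrit, 1 μCi tritiated hypoxanthine at time zero, 48 h; freeze-thaw lysis, filter harvest, scintillation count. IC50 = 50% uptake versus drug-free control, nonlinear regression of log dose-response curves.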
# Plasmodium falciparum [5] = assay: Antiplasmodial activity against chloroquine-susceptible Plasmodium falciparum PA infected in human erythrocytes assessed as inhibition of [3H]hypoxanthine uptake after 48 hrs; format: functional, organism-based; outline: as §1
# Plasmodium falciparum [6] = assay: Antiplasmodial activity against chloroquine-susceptible Plasmodium falciparum L1 infected in human erythrocytes assessed as inhibition of [3H]hypoxanthine uptake after 48 hrs; format: functional, organism-based; outline: as §1
# Plasmodium falciparum [7] = assay: Antiplasmodial activity against chloroquine-susceptible Plasmodium falciparum Bres infected in human erythrocytes assessed as inhibition of [3H]hypoxanthine uptake after 48 hrs; format: functional, organism-based; outline: as §1
# Plasmodium falciparum [8] = assay: Antiplasmodial activity against chloroquine-susceptible Plasmodium falciparum W2 infected in human erythrocytes assessed as inhibition of [3H]hypoxanthine uptake after 48 hrs; format: functional, organism-based; outline: as §1
# Plasmodium falciparum [9] = assay: Antiplasmodial activity against chloroquine-susceptible Plasmodium falciparum D6 infected in human erythrocytes assessed as inhibition of [3H]hypoxanthine uptake after 48 hrs; format: functional, organism-based; outline: as §1
# Plasmodium falciparum [10] = assay: Antiplasmodial activity against chloroquine-susceptible Plasmodium falciparum K14 infected in human erythrocytes assessed as inhibition of [3H]hypoxanthine uptake after 48 hrs; format: functional, organism-based; outline: as §1
# Plasmodium falciparum [11] = assay: Antiplasmodial activity against chloroquine-susceptible Plasmodium falciparum K2 infected in human erythrocytes assessed as inhibition of [3H]hypoxanthine uptake after 48 hrs; format: functional, organism-based; outline: as §1
# Plasmodium falciparum [12] = assay: Antiplasmodial activity against chloroquine-susceptible Plasmodium falciparum FCR3 infected in human erythrocytes assessed as inhibition of [3H]hypoxanthine uptake after 48 hrs; format: functional, organism-based; outline: as §1
# Plasmodium berghei = assay: Antiplasmodial activity against Plasmodium berghei ANKA infected in Swiss mice (Mus musculus) assessed as reduction of parasitaemia at 10 mg/kg, intraperitoneal every day for 4 days; format: functional; conditions: ip, 96 h
# Nucleic Acid [13] = assay: Binding affinity to pUC18 DNA containing 50% AT assessed as middle of the integrated surface melting temperature at 1 uM by spectrophotometry analysis; format: nucleic-acid assay
# Outline: (§2)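 Drug at 1 μM was mixed with DNA at 15 μM base pairs (15:1 bp:drug) in TE with 5 mM NaCl. Absorbance at 260 nm was recorded from 30-97 °C at 0.5 °C/min, with readings every 0.5 °C. Curves were normalized, smoothed and differentiated. Tmmax = derivative peak maximum; Tmint = middle of the integrated area; Tm1/2 = middle of the peak at half height.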
# Nucleic Acid [14] = assay: Binding affinity to pUC18 DNA containing 50% AT assessed as middle of the peak at half height melting temperature at 1 uM by spectrophotometry analysis; format: nucleic-acid assay; outline: as §2
# Nucleic Acid [15] = assay: Binding affinity to polydAdT DNA containing 100% AT assessed as middle of the integrated surface melting temperature at 1 uM by spectrophotometry analysis; format: nucleic-acid assay; outline: as §2
# MRC5 = assay: Cytotoxicity against human MRC5 after 3 days; format: cell-based; conditions: MRC5, 72 h
# Outline: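 MRC-5SV2 cells were grown in Earle's MEM with 5% FCSi and plated at about 10^4 cells/well. After 3 days of incubation, viability was read fluorimetrically with resazurin (ex 550/em 590 nm). Growth reduction was expressed relative to untreated control wells, and CC50 was derived.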
# NCH89 = assay: Antiproliferative activity against human carmustine-resistant NCH-89 cells assessed as BrdU incorporation after 48 hrs; format: functional, cell-based; conditions: NCH89, 48 h
# Outline: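 NCH89 glioblastoma cells were seeded at 7 × 10^3 cells/well in replicate wells for 24 h. Compound was then added at 0.1-100 μM. After 48 h, BrdU was added at 100 μM final, and incorporation was detected with a BrdU labeling/detection kit.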
# Nucleic Acid [16] = assay: Binding affinity to pUC18 DNA at pH 7.5 by spectrofluorimetry analysis; format: nucleic-acid assay
# Outline: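 A 1-10 μM drug solution was titrated at room temperature with linearized pUC18 DNA (50% AT), 0.1-50 μM base pairs final, in TE buffer with 5 mM NaCl (ionic strength 12 mM). Fluorescence used excitation at 320 nm and emission at 340-500 nm, corrected for buffer and instrument response. Kd = DNA concentration giving half-bound drug.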
# Nucleic Acid [17] = assay: Binding affinity to pUC18 DNA containing 50% AT assessed as maximum melting temperature at 1 uM by spectrophotometry analysis; format: nucleic-acid assay; outline: as §2
# Nucleic Acid [18] = assay: Binding affinity to polydAdT DNA containing 100% AT assessed as maximum melting temperature at 1 uM by spectrophotometry analysis; format: nucleic-acid assay; outline: as §2
# Nucleic Acid [19] = assay: Binding affinity to pUC18 DNA at pH 7.5 by UV-Vis spectrophotometry analysis; format: nucleic-acid assay
# Outline: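 A 10 μM drug solution was titrated at room temperature with linearized pUC18 DNA (50% AT), 0.1-50 μM base pairs final. Buffer was TE (10 mM Tris-HCl, 0.1 mM EDTA) with 5 mM NaCl, ionic strength 12 mM. UV-Vis absorption spectra were recorded at 220-380 nm. Kd = DNA concentration at which half the drug is bound.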
# Nucleic Acid [20] = assay: Binding affinity to polydAdT DNA containing 100% AT assessed as middle of the peak at half height melting temperature at 1 uM by spectrophotometry analysis; format: nucleic-acid assay; outline: as §2
# Plasmodium falciparum [21] = assay: Antiplasmodial activity against chloroquine-susceptible Plasmodium falciparum NF54 infected in human erythrocytes assessed as inhibition of [3H]hypoxanthine uptake after 48 hrs; format: functional, organism-based
# Outline: (§3)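 Asynchronous ring-stage cultures in human A Rh+ erythrocytes (RPMI 1640, HEPES, NaHCO3, hypoxanthine, 0.5% Albumax II, 5% CO2, 37 C), 1% parasitemia; top final drug concentration 30 μM. After 24 h, [3H]-hypoxanthine (0.2 μCi/well) added, further 48 h incubation; plates freeze-thawed, harvested, uptake counted; IC50 calculated.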
# Plasmodium falciparum [22] = assay: Antiplasmodial activity against chloroquine, pyrimethamine, cycloguanil-resistant Plasmodium falciparum K1 infected in human erythrocytes assessed as inhibition of [3H]hypoxanthine uptake after 48 hrs; format: functional, organism-based; outline: as §3
# Plasmodium falciparum [23] = assay: Antiplasmodial activity against chloroquine-resistant Plasmodium falciparum Dd2 infected in human erythrocytes assessed as inhibition of [3H]hypoxanthine uptake after 48 hrs; format: functional, organism-based
# Outline: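 Ring-stage infected erythrocytes (0.5% parasitemia, 2.5% hematocrit) exposed to compounds 48 h, then radioactive hypoxanthine 24 h; radioactivity in precipitable material taken as proliferation index for IC50.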
SMILES,IC90 (Plasmodium falciparum [1]),IC50 (Plasmodium falciparum [2]),IC90 (Plasmodium falciparum [2]),IC50 (Plasmodium falciparum [3]),IC90 (Plasmodium falciparum [3]),IC50 (Plasmodium falciparum [4]),IC90 (Plasmodium falciparum [4]),IC50 (Plasmodium falciparum [5]),IC90 (Plasmodium falciparum [5]),IC50 (Plasmodium falciparum [6]),IC90 (Plasmodium falciparum [6]),IC50 (Plasmodium falciparum [7]),IC90 (Plasmodium falciparum [7]),IC50 (Plasmodium falciparum [8]),IC90 (Plasmodium falciparum [8]),IC50 (Plasmodium falciparum [9]),IC90 (Plasmodium falciparum [9]),IC90 (Plasmodium falciparum [10]),IC90 (Plasmodium falciparum [11]),IC90 (Plasmodium falciparum [12]),also measured
C=C[C@H]1CN2CC[C@H]1C[C@H]2[C@H](O)c1ccnc2ccc(OC)cc12 [QUININE],1200 nM,422 nM,843 nM,130 nM,390 nM,104 nM,597 nM,627 nM,1110 nM,531 nM,995 nM,689 nM,614 nM,684 nM,1250 nM,61.8 nM,464 nM,1640 nM,1510 nM,1110 nM,IC50 (Plasmodium falciparum [10]): 496 nM; IC50 (Plasmodium falciparum [11]): 619 nM; IC50 (Plasmodium falciparum [12]): 665 nM
CCN(CC)CCCC(C)Nc1ccnc2cc(Cl)ccc12 (stereo unspecified) [CHLOROQUINE],,,316 nM,,59.2 nM,,,,483 nM,,418 nM,,614 nM,,693 nM,,44.4 nM,1130 nM,912 nM,686 nM,inhibition in vivo at 10 mg/kg (Plasmodium berghei): 98.9%; Tm (Nucleic Acid [13]): 73.7 °C; Tm (Nucleic Acid [14]): 74.7 °C; Tm (Nucleic Acid [15]): 46.6 °C; IC50 (MRC5): 64000 nM; IC50 (NCH89): 41200 nM; Kd (Nucleic Acid [16]): 9000 nM; Tm (Nucleic Acid [17]): 73.2 °C; Tm (Nucleic Acid [18]): 46.9 °C; Kd (Nucleic Acid [19]): 7500 nM; Tm (Nucleic Acid [20]): 47 °C
CC(C)NCCNc1ccnc2cc(Cl)ccc12,369 nM,63.7 nM,135 nM,29 nM,59.4 nM,35.2 nM,65.6 nM,64 nM,107 nM,63.2 nM,132 nM,129 nM,218 nM,169 nM,320 nM,35.6 nM,67.8 nM,316 nM,285 nM,164 nM,IC50 (Plasmodium falciparum [1]): 239 nM; Tm (Nucleic Acid [13]): 73.9 °C; IC50 (Plasmodium falciparum [21]): 8.9 nM; Tm (Nucleic Acid [14]): 74.5 °C; Tm (Nucleic Acid [15]): 46.5 °C; IC50 (Plasmodium falciparum [22]): 47.4 nM; IC50 (MRC5): 64000 nM; IC50 (NCH89): 30400 nM; IC50 (Plasmodium falciparum [10]): 171 nM; IC50 (Plasmodium falciparum [11]): 130 nM; Kd (Nucleic Acid [16]): 8000 nM; IC50 (Plasmodium falciparum [12]): 86.1 nM; Tm (Nucleic Acid [17]): 73 °C; Tm (Nucleic Acid [18]): 46.6 °C; IC50 (Plasmodium falciparum [23]): 22.6 nM; Kd (Nucleic Acid [19]): 17500 nM; Tm (Nucleic Acid [20]): 46.5 °C
